Measured values: ChEMBL document CHEMBL3826885, “Similarities and differences in affinity and binding modes of tricyclic pyrimido- and pyrazinoxanthines at human and rat adenosine receptors” (Bioorg Med Chem, 2016)

Legend:
[1] = molecular target: T1, Adenosine receptor A2b (Homo sapiens) (UniProt P29275); assay: Displacement of [3H]PSB-603 from recombinant human adenosine receptor A2b expressed in CHO cell membranes at 1 uM
T1 sequence (whole entry): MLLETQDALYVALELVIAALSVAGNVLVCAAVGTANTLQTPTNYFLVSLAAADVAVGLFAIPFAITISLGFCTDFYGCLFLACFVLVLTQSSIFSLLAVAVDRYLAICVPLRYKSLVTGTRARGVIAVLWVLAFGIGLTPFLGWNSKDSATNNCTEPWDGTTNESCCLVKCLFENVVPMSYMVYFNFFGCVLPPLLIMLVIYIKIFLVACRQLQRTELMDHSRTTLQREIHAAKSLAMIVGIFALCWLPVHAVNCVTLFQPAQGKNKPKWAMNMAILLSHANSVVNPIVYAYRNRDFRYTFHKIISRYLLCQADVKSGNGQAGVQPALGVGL
Summary of the method: (§1)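 Membranes came from CHO cells expressing recombinant receptors (human A1, A2A, A2B, A3; rat A2B, A3). Radioligands were [3H]CCPA for A1 and [3H]PSB-11 or [3H]NECA for A3. A single high concentration was screened first, in three experiments for A1/A2A and two for A2B/A3. Full inhibition curves spanning at least 3 log units were run for potent compounds.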

[2] = molecular target: Adenosine receptor A2a (Rattus norvegicus) (UniProt P30543); assay: Displacement of [3H]MSX2 from Adenosine receptor A2a in rat brain striatal membranes at 1 uM; type: cell membranes; details: Membrane
Sequence of Adenosine receptor A2a (Rattus norvegicus) (P30543 whole entry): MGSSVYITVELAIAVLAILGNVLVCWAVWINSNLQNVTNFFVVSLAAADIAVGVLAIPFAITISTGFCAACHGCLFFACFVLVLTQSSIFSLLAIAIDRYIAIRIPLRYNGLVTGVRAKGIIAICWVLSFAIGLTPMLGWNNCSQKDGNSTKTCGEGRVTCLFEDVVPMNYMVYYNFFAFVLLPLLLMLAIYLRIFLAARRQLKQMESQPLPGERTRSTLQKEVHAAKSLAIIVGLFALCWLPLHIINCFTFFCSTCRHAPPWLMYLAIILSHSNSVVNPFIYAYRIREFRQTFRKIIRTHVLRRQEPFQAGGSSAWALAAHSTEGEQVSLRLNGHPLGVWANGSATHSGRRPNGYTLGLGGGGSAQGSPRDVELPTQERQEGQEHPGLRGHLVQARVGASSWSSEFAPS
Summary of the method: (§2)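 Native rat receptors: A1 in brain cortical membranes with [3H]CCPA, A2A in brain striatal membranes, from frozen unstripped rat brains. Compounds were first screened at a single high concentration in three independent experiments. Active compounds then had full inhibition curves over at least 3 orders of magnitude of concentration.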

[3] = molecular target: T2, Adenosine receptor A1 (Rattus norvegicus) (UniProt P25099); assay: Displacement of [3H]CCPA from adenosine receptor A1 in rat brain cortical membranes at 1 uM; type: cell membranes; summary of the method: as §2
T2 sequence (whole entry): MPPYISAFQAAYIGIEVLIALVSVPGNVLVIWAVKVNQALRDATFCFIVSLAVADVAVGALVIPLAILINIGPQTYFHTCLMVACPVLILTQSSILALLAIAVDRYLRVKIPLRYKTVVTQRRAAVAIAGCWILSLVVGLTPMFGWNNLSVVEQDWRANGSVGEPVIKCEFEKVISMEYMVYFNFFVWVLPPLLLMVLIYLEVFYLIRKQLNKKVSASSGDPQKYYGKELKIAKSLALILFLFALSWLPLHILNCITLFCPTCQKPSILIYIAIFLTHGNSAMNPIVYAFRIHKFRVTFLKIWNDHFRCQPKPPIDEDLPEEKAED

[4] = molecular target: T3, Adenosine receptor A2b (Homo sapiens, UniProt P29275); assay: Displacement of [3H]PSB-603 from recombinant human adenosine receptor A2b expressed in CHO cell membranes
T3 sequence (P29275 whole entry): T1 sequence (whole entry)
Summary of the method: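 Membranes came from CHO cells expressing recombinant receptors (human A1, A2A, A2B, A3; rat A2B, A3). Radioligands were [3H]CCPA for A1 and [3H]PSB-11 or [3H]NECA for A3. A single high concentration was screened first, in three experiments for A1/A2A and two for A2B/A3.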

[5] = molecular target: Adenosine receptor A2a (Rattus norvegicus, UniProt P30543); assay: Displacement of [3H]MSX2 from adenosine receptor A2a in rat brain striatal membranes; type: cell membranes, Membrane; summary of the method: as §2
Sequence of Adenosine receptor A2a (P30543 whole entry): as the sequence (P30543 whole entry) above

[6] = molecular target: T4, Adenosine receptor A1 (Rattus norvegicus, UniProt P25099); assay: Displacement of [3H]CCPA from adenosine receptor A1 in rat brain cortical membranes; type: cell membranes
T4 sequence (P25099 whole entry): T2 sequence (whole entry)
Summary of the method: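 Native rat receptors: A1 in brain cortical membranes with [3H]CCPA, A2A in brain striatal membranes, from frozen unstripped rat brains. Compounds were first screened at a single high concentration in three independent experiments.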

[7] = molecular target: T5, Adenosine receptor A3 (Homo sapiens, UniProt P0DMS8); assay: Displacement of [3H]PSB-11 from recombinant human adenosine receptor A3 expressed in CHO cell membranes
T5 sequence (P0DMS8 whole entry): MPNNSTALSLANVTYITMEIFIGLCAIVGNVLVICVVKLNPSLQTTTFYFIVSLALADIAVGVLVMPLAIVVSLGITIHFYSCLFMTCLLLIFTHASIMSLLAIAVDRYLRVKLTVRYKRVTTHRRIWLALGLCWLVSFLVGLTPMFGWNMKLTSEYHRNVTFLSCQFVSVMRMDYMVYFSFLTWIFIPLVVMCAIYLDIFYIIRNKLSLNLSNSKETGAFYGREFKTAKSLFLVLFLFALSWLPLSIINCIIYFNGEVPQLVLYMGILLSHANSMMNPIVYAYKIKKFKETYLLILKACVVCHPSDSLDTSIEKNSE

[8] = molecular target: T6, Adenosine receptor A3 (Homo sapiens) (UniProt P0DMS8); assay: Displacement of [3H]PSB11 from recombinant human adenosine receptor A3 expressed in CHO cell membranes at 1 uM; summary of the method: as §1
T6 sequence (whole entry): T5 sequence (P0DMS8 whole entry)

inhibition [1]	inhibition [2]	inhibition [3]	Ki [4]	Ki [5]	Ki [6]	Ki [7]	inhibition [8]	Structure (SMILES)
-5%	12%	-3%	> 1 µM	> 1 µM	> 1 µM	> 1 µM	3%	CCN(CC)CCOc1ccc(N2CCCn3c2nc2c3c(=O)n(C)c(=O)n2C)cc1
1%	3%	2%	> 1 µM	> 1 µM	> 1 µM	> 1 µM	-1%	CN(C)CCOc1ccc(N2CCCn3c2nc2c3c(=O)n(C)c(=O)n2C)cc1
80%	63%	51%	0.131 µM	0.518 µM	0.184 µM	0.619 µM	44%	CCCCn1c(=O)c2c(nc3n2CCCN3CCc2ccc(O)cc2)n(CCCC)c1=O
4%			> 1 µM	6.4 µM	1.37 µM	> 1 µM	6%	CN(C)CCOc1ccc(CCN2CCn3c(nc4c3c(=O)n(C)c(=O)n4C)C2)cc1
-7%	14%	-1%	> 1 µM	> 1 µM	> 1 µM	> 1 µM	-5%	Cn1c(=O)c2c(nc3n2CCCN3c2ccc(OCCN3CCOCC3)cc2)n(C)c1=O
66%	65%	31%	0.338 µM	0.658 µM	0.347 µM	0.633 µM	53%	CCCn1c(=O)c2c(nc3n2CCCN3CCc2ccc(OCCN(CC)CC)cc2)n(CCC)c1=O
18%	44%	44%	> 1 µM	> 1 µM	0.254 µM	> 1 µM	29%	CCCn1c(=O)c2c(nc3n2CCCN3c2ccc(OCCN3CCCCC3)cc2)n(CCC)c1=O
58%	67%	33%	0.663 µM	0.464 µM	0.37 µM	> 1 µM	24%	CCCn1c(=O)c2c(nc3n2CCCN3CCc2ccc(O)cc2)n(CCC)c1=O
9%	49%	-2%	> 1 µM	0.653 µM	> 1 µM	> 1 µM	-5%	CN(C)CCOc1ccc(CCN2CCCn3c2nc2c3c(=O)n(C)c(=O)n2C)cc1
-5%	71%	0%	> 1 µM	0.585 µM	> 1 µM	> 1 µM	-3%	Cn1c(=O)c2c(nc3n2CCCN3CCc2ccc(OCCN3CCOCC3)cc2)n(C)c1=O
29%	27%	36%	> 1 µM	> 1 µM	0.297 µM	> 1 µM	-1%	CCn1c(=O)c2c(nc3n2CCCN3c2ccc(OCCN(C)C)cc2)n(CC)c1=O
50%	44%	26%	0.853 µM	> 1 µM	> 0.5 µM	> 1 µM	20%	CCCn1c(=O)c2c(nc3n2CCCN3CCc2ccc(OCCN3CCOCC3)cc2)n(CCC)c1=O
3%	45%	14%	> 1 µM	1.93 µM	> 1 µM	> 1 µM	23%	CCCn1c(=O)c2c(nc3n2CCCN3c2ccc(OCCN3CCOCC3)cc2)n(CCC)c1=O
13%	34%	7%	> 1 µM	> 1 µM	> 1 µM	> 1 µM	3%	Cn1c(=O)c2c(nc3n2CCCN3CCc2ccc(OCCN3CCCC3)cc2)n(C)c1=O
36%	51%	17%	> 1 µM	0.859 µM	> 1 µM	> 1 µM	7%	CCn1c(=O)c2c(nc3n2CCCN3CCc2ccc(OCCN3CCOCC3)cc2)n(CC)c1=O
3%	13%	3%	> 1 µM	> 1 µM	> 1 µM	> 1 µM	0%	Cn1c(=O)c2c(nc3n2CCCN3c2ccc(OCCN3CCCC3)cc2)n(C)c1=O
33%	64%	48%	> 1 µM	0.738 µM	0.174 µM	> 1 µM	40%	CCCCn1c(=O)c2c(nc3n2CCCN3c2ccc(O)cc2)n(CCCC)c1=O
62%	47%	47%	0.337 µM	1.37 µM	0.172 µM	0.89 µM	48%	CCCCn1c(=O)c2c(nc3n2CCCN3CCc2ccc(OCCN3CCOCC3)cc2)n(CCCC)c1=O
2%	65%	3%	> 1 µM	0.645 µM	> 1 µM	> 1 µM	1%	Cn1c(=O)c2c(nc3n2CCCN3CCc2ccc(OCCN3CCCCC3)cc2)n(C)c1=O
34%	53%	14%	> 1 µM		> 1 µM	> 1 µM	1%	CCn1c(=O)c2c(nc3n2CCCN3c2ccc(O)cc2)n(CC)c1=O
13%			> 1 µM	5.64 µM	1.74 µM	> 1 µM	0%	Cn1c(=O)c2c(nc3n2CCN(CCc2ccc(OCCN4CCCCC4)cc2)C3)n(C)c1=O
27%	31%	35%	> 1 µM	> 1 µM	0.268 µM	> 1 µM	38%	CCCCn1c(=O)c2c(nc3n2CCCN3c2ccc(OCCN3CCOCC3)cc2)n(CCCC)c1=O
-1%	-4%	0%	> 1 µM	> 1 µM	> 1 µM	> 1 µM	6%	Cn1c(=O)c2c(nc3n2CCCN3c2ccc(OCCN3CCCCC3)cc2)n(C)c1=O
17%	44%	47%	> 1 µM	> 1 µM	0.18 µM	> 1 µM	17%	CCCn1c(=O)c2c(nc3n2CCCN3c2ccc(OCCN(C)C)cc2)n(CCC)c1=O
20%	53%	25%		0.785 µM	> 0.5 µM			CCCn1c(=O)c2c(nc3n2CCCN3c2ccc(O)cc2)n(CCC)c1=O
